Reference: PMC8496415 (Translational Vision Science & Technology, 2021)

What was measured:
[1] = Maximum solubility / achievable concentration in solution; format: physicochemical
axial elongation = conditions: topical, chick; ref 25 (Thomson et al.); cited from earlier work
Long Evans rat eyes = assay: Clinical examination, OCT imaging and ERG after 28-day once-daily eye drop; format: in vivo
rat eyes = assay: Histology and immunohistochemistry; format: in vivo; conditions: once-daily 10% eye drop, 14 and 28 days
Outline: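 Rats received 5 µL of 10% test compound drops once daily in one eye, PBS in the other. Eyes were taken at days 14 and 28, fixed overnight in 4% paraformaldehyde at 4°C, frozen and cut into 12 µm sections. Stains: H&E; cleaved caspase-3 (5% BSA block, primary 1:200 2 h, Alexa 488 secondary 1:400 1 h, DAPI) with caspase-3+ DAPI+ cells scored; TUNEL with DNase I-treated positive control. Mean ± SEM, two-way ANOVA/Sidak.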

[2] = rat, once-daily 10% eye drop, 14 and 28 days

Maximum concentration achievable ([1]; distilled water) [%] | Rat behavior (activity levels, aggression, feeding pattern, weight gain) (Long Evans rat eyes; 28-day once-daily topical 10%) | Maximum solubility ([1]; PBS, pH 7.4) [%] | Compound | EC50 for a reduction of axial elongation (axial elongation) [%] | ERG A- and B-wave amplitude vs control eyes (Long Evans rat eyes; [2]) | OCT retinal structure (Long Evans rat eyes; [2]) | Hematoxylin and eosin staining of retina (inflammation) (rat eyes) | Number of cleaved caspase-3+ DAPI+ cells vs control (apoptosis) (rat eyes) | TUNEL staining (apoptosis) (rat eyes)
0.5 | – | – | N[C@@H](Cc1ccc(O)c(O)c1)C(=O)O [levodopa] | 0.05 | – | – | – | – | –
– | no obvious changes in rat behavior | 10 | CCOC(=O)[C@@H](N)Cc1ccc(O)c(O)c1 [etilevodopa] | – | no statistically significant difference in A- or B-wave amplitudes | did not demonstrate any qualitative structural changes | no infiltration of inflammatory cells, fibrosis or morphological changes | no statistically significant change | no TUNEL^+ DAPI^+ cells observed
